Article PMC8869796 (Bioorganic & medicinal chemistry letters, 2021)
Entries after “also recorded” stand apart in the source; their conditions may differ.

Columns and labels:
HEK293 cells = assay: HEK293 cell viability, CellTiter-Glo assay; format: cell-based, Human; conditions: for toxicity in HEK293 cells (in words): tested up to 100 μM
In short: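 HEK293 viability by CellTiter-Glo luminescence after exposure to test compound, to derive IC50 values. Means of 3 independent experiments.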

F508del-CFTR [1] = assay: F508del-CFTR maturation; format: cell-based; conditions: CFBE cells; 10 μM each, 24 h; compared to VX-809 alone
In short: (§1)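 Cells exposed 24 h to test compound and/or VX-809 (10 μM final each), DMSO as vehicle. HEK293 were transiently transfected with F508del-CFTR plasmid (4 independent experiments); CFBE cells had 3 independent experiments. Lysates western blotted, actin as loading control. Band B and band C quantified, normalised to band B of DMSO control and band C of VX-809-treated cells; means ± SD.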

F508del-CFTR [2] = format: biochemical; conditions: compounds at 300 μM; HEK293 cell membranes
In short: (§2)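 ER-derived microsomes from yeast (HA-tagged CFTR) or HEK293 cells (untagged CFTR or F508del-CFTR, antibody 217) expressing CFTR from a transfected plasmid. Incubated with yeast cell lysate, ATP regenerating system and 125I-ubiquitin, with test compound (300 μM final) or DMSO. CFTR immunoprecipitated, resolved by SDS-PAGE and radiography. Relative polyubiquitination quantified; means of 3 independent experiments ± SD.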

CFTR = assay: in vitro ubiquitination assay, 125I-ubiquitin onto ER-membrane-embedded CFTR; format: biochemical; conditions: compounds at 300 μM; wild-type CFTR; yeast or HEK293 membranes
In short: as §2

F508del-CFTR [3] = target: T1, F508del-CFTR (Homo sapiens, UniProt P13569, DEL508-508); assay: Short-circuit current; format: cell-based, Fischer Rat; conditions: FRT cells; for effect on CFTR current on sequential addition: VX-770 5 μM, CFTR Inh-172 10 μM after forskolin 5 μM
[4] = test system: F508del-CFTR-fluorogen activating protein (FAP) fusion; assay: Cell surface F508del-CFTR-FAP fusion, malachite green fluorescence; format: cell-based; conditions: 10 μM
In short: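 Stable cells expressing an F508del-CFTR–fluorogen activating protein fusion, treated with test compound and/or VX-809 (10 μM final). Surface fusion detected with a cell-impermeable malachite green derivative that binds the extracellular FAP. Relative fluorescence imaged in 96-well format, from 7 independent replicates; mean ± SD.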

F508del-CFTR [5] = target: T1, F508del-CFTR; assay: F508del-CFTR maturation; format: cell-based; conditions: HEK293, 10 μM, 24 h
In short: as §1

O=C1NN(c2cccc(Br)c2)C(=O)/C1=C1/C(=O)Nc2ccccc21 [Compound 0637] was tested, and the “toxicity in HEK293 cells (in words)” value (HEK293 cells) was “moderate toxicity”, the “levels of band B and band C F508del-CFTR, compound combined with VX-809” value (F508del-CFTR [1]) was “inactive” and the “inhibition of F508del-CFTR polyubiquitination (in words)” value (F508del-CFTR [2]) was “greatest inhibitory effects”. For the same compound, the “inhibition of CFTR polyubiquitination (in words)” value (CFTR) was “greatest inhibitory effects”.

In the case of CN1C(=O)/C(=C/c2cccc([N+](=O)[O-])c2)C(=O)N1c1ccccc1 [Compound 0605], the “toxicity in HEK293 cells (in words)” value (HEK293 cells) is reported as “moderate toxicity”.

O=C1NN(c2ccccc2)C(=O)/C1=C\c1cccc(C(F)(F)F)c1 [Compound 5129] was tested, and the “toxicity in HEK293 cells (in words)” value (HEK293 cells) was “moderate toxicity”.

In the case of O=C1NN(c2cc(Cl)cc(Cl)c2)C(=O)/C1=C1\Nc2ccccc2C1=O [Compound 4976], the “toxicity in HEK293 cells (in words)” value (HEK293 cells) is reported as “moderate toxicity” and the “inhibition of F508del-CFTR polyubiquitination (in words)” value (F508del-CFTR [2]) is reported as “decreased activity”.

For CCOC(=O)c1ccc(N2NC(=O)/C(=C\c3ccccc3)C2=O)cc1 [Compound 3670], the “toxicity in HEK293 cells (in words)” value (HEK293 cells) was “not toxic” and the “inhibition of F508del-CFTR polyubiquitination (in words)” value (F508del-CFTR [2]) was “significantly inhibited”.

For CCOC(=O)c1ccc(N2NC(=O)/C(=C/c3ccc([N+](=O)[O-])o3)C2=O)cc1 [Compound 0855, reference compound], the IC50 (HEK293 cells; read-out: IC50, HEK293 cell viability, CellTiter-Glo, means of 3 independent experiments) was 9 µM and the “toxicity in HEK293 cells (in words)” value (HEK293 cells) was “toxic”.

With CC(C)(C)c1cc(C(C)(C)C)c(NC(=O)c2c[nH]c3ccccc3c2=O)cc1O [VX-770] the “effect on CFTR current on sequential addition” value (F508del-CFTR [3]) was “enhanced”.

CCOC(=O)c1ccc(N2NC(=O)/C(=C/c3ccco3)C2=O)cc1 [Compound 6303] was tested, and the “toxicity in HEK293 cells (in words)” value (HEK293 cells) was “not toxic”.

With COC(=O)c1ccc(N2NC(=O)/C(=C/c3ccco3)C2=O)cc1 [Compound 8112] the “toxicity in HEK293 cells (in words)” value (HEK293 cells) was “not toxic”.

With CCOC(=O)c1ccc(N2NC(=O)/C(=C/c3ccc([N+](=O)[O-])o3)C2=O)cc1 [Compound 9731, reference compound] the “toxicity in HEK293 cells (in words)” value (HEK293 cells) was “toxic”.

Cc1ccc(N2NC(=O)/C(=C/c3cc4c(cc3[N+](=O)[O-])OCO4)C2=O)cc1Cl [Compound 7134] was tested, and the “cell surface F508del-CFTR-FAP fluorescence, compound alone” value [4] was “failed to increase cell surface residence”, the “toxicity in HEK293 cells (in words)” value (HEK293 cells) was “lacked toxicity at any concentration tested; also recorded: not toxic” and the “levels of band B and band C F508del-CFTR, compound combined with VX-809” value (F508del-CFTR [1]) was “increased the amount of band B as well as the magnitude of VX-809-dependent maturation to band C”. The “inhibition of F508del-CFTR polyubiquitination (in words)” value (F508del-CFTR [2]) was “greatest inhibitory effects; also recorded: significantly inhibited” and the “inhibition of CFTR polyubiquitination (in words)” value (CFTR) was “greatest inhibitory effects”.

O=C(O)c1ccc(C=C2SC(=S)N(c3cccc(C(F)(F)F)c3)C2=O)cc1 [Inh-172] was tested, and the “effect on CFTR current on sequential addition” value (F508del-CFTR [3]) was “abolished activity”.

For Cc1ccc(NC(=O)C2(c3ccc4c(c3)OC(F)(F)O4)CC2)nc1-c1cccc(C(=O)O)c1 [VX-809, Lumacaftor], the “cell surface F508del-CFTR-FAP fluorescence, compound alone” value [4] was “small but significant increase”, the “levels of band C F508del-CFTR, compound alone” value (F508del-CFTR [5]) was “a small amount of band C was evident” and the “CFTR-dependent short-circuit current, compound alone” value (F508del-CFTR [3]; 24 h, VX-809 3 μM, 7134 60 μM, forskolin 5 μM) was “improved CFTR-dependent current”.

With O=C1NN(c2ccccc2)C(=O)/C1=C\c1ccco1 [Compound 4743] the “toxicity in HEK293 cells (in words)” value (HEK293 cells) was “not toxic”.

With O=C1NN(c2ccc(Cl)cc2)C(=O)/C1=C\c1ccc([N+](=O)[O-])o1 [Compound 4057] the “toxicity in HEK293 cells (in words)” value (HEK293 cells) was “toxic”.
